# Screening data as filed in PubChem.
# Jurkat viability = cytotoxicity toward Jurkat T cells, primary screen, cytotoxicity control, cell-based, Jurkat E6.1, 60K MLSMR library. inhibition, % at 4 µM. Jurkat E6.1 viability, ATP luminescence, 48 h. AID 463, 2006. actives 1.2% (n = 56,000);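 active = inhibition above the mean inhibition of all tested compounds plus 3 SD, cut at about 28% in these data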
# Fibroblast inh = antiproliferative effect on LL 47 fibroblasts – human, LL 47 cells, CellTiter-Glo luminescence, primary screen | LL 47 human lung fibroblast viability, ATP luminescence; active compounds read low | viability, % at 10 µM | actives 1.1% (n = 85,000) | AID 719, 2007;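 active = viability at or below 50% in the single dose screen; inactive = viability above 50%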;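 also: compound exposure lasted 72 h before the ATP readout; 100% = median luminescence of untreated cell-only wells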
#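 test system = LL 47 human lung fibroblasts | amount = 1,150 fibroblasts seeded per well | medium = 15% FBS in IMEM | times = overnight cell rest, 72 h compound treatment at 37 °C | measured by = CellTiter-Glo luminescence measuring cellular ATP | read-out = viability percentage against median untreated-cell control | benchmarks = cell-only wells, no compound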
# H69AR growth 86K = proliferation blockers of H69AR lung cancer cells, primary screen, cell-based, human, 86K library. viability, % at 10 µM. AID 598, 2007. H69AR lung tumor viability, ATP luminescence, 72 h; active compounds read low. actives 6% (n = 85,000);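 active = viability at or below 40%; inactive = viability above 40%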;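 also: multidrug resistant small cell line overexpressing MRP-1 efflux transporter; 100% = mean luminescence of untreated control wells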
# HUVEC prolif 384 = inhibitors of HUVEC proliferation, primary screen, cell-based, 384-well; viability, % at 10 µM (by protocol); AID 648, 2007; CellTiter-Glo luminescence, 72 h; active compounds read low; actives 1.1% (n = 86,000);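 active = viability at or below 30%; inactive = viability above 30%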;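 also: 100% = median luminescence of DMSO-only cell control wells on each plate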
# * hit, by the source's call; / = not tested or not shown. Sampled rows, rich in hits. Any-hit rate of the full collection: about 6.6%.
SMILES,Jurkat viability,Fibroblast inh,H69AR growth 86K,HUVEC prolif 384
Cc1cccn2c(=O)c3cc(C#N)c(=NC(=O)c4ccc5c(c4)OCO5)n(CC(C)C)c3nc12,-2,83,56,81
CCOc1ccc(S(=O)(=O)NCc2ccc(C)cc2)c2cccnc12,/,93,88,88
Cc1nc2c3ccccc3nc(SCC(=O)N3CC(C)CC(C)C3)n2n1 (centres undefined),/,97,20*,80
N#C/C(=C/c1ccc(N2CCOCC2)o1)c1nc2ccccc2[nH]1,/,76,23*,51
CCN(CC)c1ccc2cc(C(=O)Nc3ccccn3)c(=O)oc2c1,/,96,93,94
COc1ccc(C(=O)c2ccc(OC)c(N)c2)cc1N,62*,/,/,/
Cn1ncc(C#N)c1NC(=O)c1cc(-c2ccccc2Cl)on1,/,103,86,88
COc1ccc(S(=O)(=O)N2CCCN(CC(=O)Nc3ccc4c(c3)OCO4)CC2)cc1,2,98,51,96
Cc1occc1-c1nnc(SCC(=O)N2CCc3ccccc32)o1,-9,97,1.3*,91
Cc1ccc(C(=O)c2coc3ccc(O)c(Cl)c23)cc1,/,107,89,70
COCCCN1C(=O)c2[nH]nc(-c3ccccc3O)c2C1c1cccc(Cl)c1 (centres undefined),90*,65,2.9*,80
Cc1cc2nc(C)n(CCCN)c2cc1C,3,73,13*,93
O=C(CCc1ccccc1)NC(NC(=S)Nc1ccc(Br)cc1)C(Cl)(Cl)Cl (centres undefined),/,77,8.3*,37
Cc1cc(N(C(=O)c2ccco2)C(C(=O)NC2CCCCC2)c2ccccc2)ccc1-n1cnnn1 (centres undefined),-6,88,39*,99
Cc1cc(C(=O)NCc2ccccc2Br)no1,1,103,99,90
C=CC(=O)N1c2ccccc2Sc2ccc(NC(=O)OCC)cc21,/,68,26*,46
Cc1cccc(NC2=Nc3ccccc3N3C2=Nc2c(c(C)nn2-c2ccccc2)C3c2ccc(O)c(O)c2)c1 (centres undefined),/,45*,1.1*,41
COc1ccc(NS(=O)(=O)c2cc(C(=O)O)ccc2C)cc1,0,110,95,97
CCN(CC(=O)Nc1ccc2c(c1)OCO2)Cc1nc2ccccc2c(=O)[nH]1,0,95,82,80
Nc1ccc2nc(-c3ccccc3)[nH]c2c1,/,100,33*,86
CC(C)OC(=O)CSc1nnc(CNc2cccc(Cl)c2)n1C,/,92,97,96
Cc1ccc2c(COn3nnc4ccc(S(=O)(=O)N(C)C)cc43)cc(=O)oc2c1C,5,99,33*,83
COc1ccc(-c2cc(-c3cc(OC)ccc3O)[nH]n2)cc1,/,73,28*,53
O=C(CCc1ccccc1)Nc1nnc(-c2cccs2)o1,12,98,102,87
CCc1ccc(NC(=O)Cn2c(=O)n(CCCC(=O)NCc3ccco3)c(=O)c3ccccc32)cc1,2,82,30*,41
SMILES,Jurkat viability,Fibroblast inh,H69AR growth 86K,HUVEC prolif 384
CC(C)OC(=O)c1nn2c(C(F)(F)F)cc(-c3ccc(Br)o3)nc2c1Br,/,76,35*,77
Cc1cc(C(=O)OCC(=O)Nc2cc(C(F)(F)F)ccc2N2CCOCC2)c(C)o1,-1,/,71,94
CCOc1ccccc1C(=O)N1CCCCC1C (centres undefined),-6,93,94,113
C=CCSc1nnc(-c2ccccc2NC(=O)CC)c(=O)[nH]1,-4,99,/,95
CC1CC(N(C(=O)c2ccco2)c2ccccc2)c2ccccc2N1 (centres undefined),14,90,15*,65
CCc1cc2c(=O)n(Cc3ccco3)c(SCc3c(C)noc3C)nc2s1,88*,49*,13*,56
COC(=O)CSC1=C(C#N)C(c2ccccc2)CC(=O)N1 (centres undefined),8,93,41,83
CCOC(=O)c1cnc(SCc2nc(N)nc(Nc3ccccc3)n2)nc1N,-6,97,32*,106
Fc1ccc(C2C3=C(Nc4ncnn42)c2ccccc2OC3c2ccncc2)cc1 (centres undefined),/,84,81,82
CN1CCN(C2=CC(=O)OC23CCCCC3)CC1,/,104,88,103
COc1ccc([N+](=O)[O-])cc1C1NN=C(c2ccccc2O)S1 (centres undefined),/,61,27*,74
Cc1ccccc1-n1nnnc1-c1ccccc1,0,85,109,87
CN1/C(=C\C(=O)c2cccs2)Sc2ccccc21,8,81,40*,71
CC(=O)Nc1ccc(C(=O)n2nc(C)cc2C)cc1,-1,102,93,102
COc1ccc(NC(=O)CNS(=O)(=O)c2cccc3nonc23)c(OC)c1,/,102,88,109
N#C/C(=C/c1ccc(N2CCCCCC2)o1)c1ccc(F)cc1,99*,11*,2.8*,56
Nc1ccc2nc(-c3cccs3)[nH]c2c1,/,87,22*,71
Cc1cc(C)n(-c2nc3ccccc3nc2N2CCC(C)CC2)n1,/,94,90,120
CCOc1ccc(Cl)cc1S(=O)(=O)n1cnc2cc(C)c(C)cc21,/,91,57,91
CC(=O)N1CCc2cc(S(=O)(=O)N3c4ccccc4CC3C)ccc21 (centres undefined),/,58,20*,59
CCN(CC)CCNC(=O)c1nn(-c2ccc(C)cc2)c(=O)c2c1c1ccccc1n2C,-1,54,64,20*
CCn1ncc(C2=NOC(C(=O)Nc3cc(OC)c(Cl)cc3OC)C2)c1C (centres undefined),-1,97,39*,92
CC(C)C(=O)Nc1cccc(C(=O)Nc2nnc(C(C)(C)C)s2)c1,/,100,70,108
O=C(C1CCCN1C(=O)c1cccs1)N1CCc2ccccc21 (centres undefined),1,/,71,90
COc1ccccc1CO/N=C/c1cccn1-c1nccc(N(C)C)c1C#N,/,97,94,110
SMILES,Jurkat viability,Fibroblast inh,H69AR growth 86K,HUVEC prolif 384
COc1ccc(N(CC(=O)NCc2cccs2)S(=O)(=O)c2cccnc2)cc1,5,100,105,106
CCc1nc(SCc2nc3ccccc3[nH]2)c2oc3ccccc3c2n1,/,90,40*,79
Cc1nn(CC(O)CN2c3ccccc3Sc3ccccc32)c(C)c1Br (centres undefined),/,88,27*,59
CCOC(=O)c1c(C=O)c(C)n(Cc2ccc(C)cc2)c1C,/,80,75,82
COc1ccc(NC(=O)/C(Cl)=C(/Cl)S(=O)Cc2ccccc2)cn1 (centres undefined),/,1.2*,1.7*,2.2*
CCOC(=O)c1oc2ccc(Br)cc2c1CSc1nnc(C)s1,4,98,100,97
CCn1cc(C(=O)NCc2ccccn2)c(=O)c2cc(F)c(N3CCN(C)CC3)cc21,/,102,72,100
O=C(Nc1ccccc1)c1cccnc1N1CCOCC1,-7,/,/,/
